Measurements from ChEMBL document CHEMBL1123858, “Synthesis and gastrointestinal pharmacology of a 3E,5Z diene analogue of misoprostol” (1987).

Experiments:
[1] = species on record: Canis familiaris; assay: Activity ratio ED50 of diarrhea to ED50 of antisecretory in histamine -stimulated gastric fistula dogs; assay type: functional, Canis lupus familiaris, Stomach
In short: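 Ratio of the 8-h rat diarrhea ED50 to the dog antisecretory ED50. Diarrhea: fasted (24 h) male Charles River rats (210–230 g; n = 6–12) given logarithmically graded oral doses and scored all-or-none hourly to 8 h, with ED50 from a maximum-likelihood logistic model. Antisecretory ED50: intragastric dosing in histamine-infused gastric fistula dogs, from 4-h acid output.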

[2] = test system: Canis familiaris; assay: Tested for gastric antisecretory activity in histamine-stimulated gastric fistula dogs by intragastric administration; assay type: functional; details: Canis lupus familiaris, Stomach, po
In short: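 Conscious adult female beagles (6–12 kg) with simple gastric fistulas, fasted 18 h. After a 30-min basal period, drug given intragastrically via dosing plug with cannula closed 30 min, then histamine infused at 15 µg kg-1 h-1. Juice collected every 30 min for 4 h and titrated with 0.1 N NaOH to pH 7.0. ED50 is 50% inhibition of 4-h total acid output, from three-dose curves.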

[3] = test system: Canis familiaris; assay: Tested for relative antisecretory potency in histamine-stimulated gastric fistula dogs by intragastric administration; value ranges from (0.53-1.76); assay type: functional; details: Canis lupus familiaris, Stomach, po
In short: (§1)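 Gastric fistula beagles given drug intragastrically, then histamine infused at 15 µg kg-1 h-1. Total acid output collected over 4 h by NaOH titration to pH 7.0, and percent inhibition curves built. Relative antisecretory potency and its limits were computed by bioassay statistical analysis of these dose-response data.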

[4] = test system: Canis familiaris; assay: Tested for gastric antisecretory activity in histamine-stimulated Heidenhain pouch dogs by intravenous administration; assay type: functional; details: Canis lupus familiaris, Stomach
[5] = test system: Canis familiaris; assay: Tested for relative antisecretory potency in histamine-stimulated gastric fistula dogs by intragastric administration; assay type: functional; details: Canis lupus familiaris, Stomach, po; in short: as §1
[6] = test system: Canis familiaris; assay: Tested for relative antisecretory potency in histamine-stimulated gastric fistula dogs by intragastric administration; value ranges from (0.13-0.48); assay type: functional; details: Canis lupus familiaris, Stomach, po; in short: as §1

SMILES	Ratio [1]	ED50 [2]	relative potency [3]	ED50 [4]	relative potency [5]	relative potency [6]
CCCCC(C)(O)C/C=C/[C@H]1[C@H](O)CC(=O)[C@@H]1C/C=C\C=C/CC(=O)OC.CCCCC(C)(O)C/C=C/[C@H]1[C@H](O)CC(=O)[C@@H]1C/C=C\C=C\CC(=O)OC (mixture of isomers)	8025	0.08 µg/kg	0.95	–	–	–
CCCCC(C)(O)C/C=C/[C@H]1[C@H](O)CC(=O)[C@@H]1CC#C/C=C/CC(=O)OC (stereo not given in full)	–	–	–	> 1 µg/kg	–	–
CCCCC(C)(O)C/C=C/[C@H]1[C@H](O)CC(=O)[C@@H]1C/C=C\C=C\CC(=O)OC (stereo not given in full)	1638	0.08 µg/kg	–	–	1	–
CCCCC(C)(O)C/C=C/[C@H]1[C@H](O)CC(=O)[C@@H]1CCCCCCC(=O)OC (stereo not given in full) [MISOPROSTOL]	1364	0.28 µg/kg	–	–	–	0.26
